Only some compounds are listed: those with a hit (about 1.5% of all), similar ones and a draw of the others.
CRFBP-R2 block: antagonists of CRF-BP/CRF-R2 complex, primary screen, cell-based, HEK293, calcium dye fluorescence, uHTS; CRF-induced calcium fluorescence; inhibition, % at 11.8 µM; 350,000 compounds, 0.59% hits; AID 588475, 2011;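 active means inhibition of the ligand-induced calcium signal above about 50% at the single tested concentration, limit read from the data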
PKA-R2B activ: activators of PKA-R2B holoenzyme, primary screen, biochemical, fluorescence polarization, Cy5-IP20, human | 340,000 compounds, 0.079% hits | PKA-R2B holoenzyme dissociation; R2B truncated from residue 108, S112A mutant; 0% DMSO only, 100% 113 µM cGMP | cAMP-dependent protein kinase catalytic subunit beta (Homo sapiens) + cAMP-dependent … | activation, % at 11.4 µM;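 active means activation above a cutoff set at the mean over all compounds plus 3 SD, cut at about 18% in these data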;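 further: higher means more holoenzyme dissociation and a rise in polarization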
Target sequence (P31323 whole entry, looked up, other chains not shown, the tested form may be a part): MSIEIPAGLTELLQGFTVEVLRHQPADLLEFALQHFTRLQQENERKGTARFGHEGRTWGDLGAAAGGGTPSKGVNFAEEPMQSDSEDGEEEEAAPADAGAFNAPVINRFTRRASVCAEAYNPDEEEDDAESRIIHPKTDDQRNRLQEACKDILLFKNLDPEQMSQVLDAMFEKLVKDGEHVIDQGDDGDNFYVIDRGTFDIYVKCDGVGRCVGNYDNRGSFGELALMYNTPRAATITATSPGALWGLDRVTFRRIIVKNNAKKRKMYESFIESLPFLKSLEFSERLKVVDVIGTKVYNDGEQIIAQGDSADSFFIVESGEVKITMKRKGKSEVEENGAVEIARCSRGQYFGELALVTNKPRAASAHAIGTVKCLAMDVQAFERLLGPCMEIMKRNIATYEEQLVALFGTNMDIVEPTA
SIRT5 inh: SIRT5 desuccinylase inhibitors, primary screen, biochemical, fluorescence imaging, single point, set 5 | Purified SirT5, succinyl-peptide AMC, trypsin-coupled fluorescence | NAD-dependent protein deacylase sirtuin-5, mitochondrial (Homo sapiens), Q9NXA8 | 330,000 compounds, 1.1% hits | inhibition, % at 15 µM | AID 652115, 2013; in the data active means inhibition above about 15%
S100A4 inh HTS: inhibitors of S100A4-myosin IIA peptide binding, primary screen, biochemical, fluorescence polarization, TAMRA-MyoIIA peptide; Protein S100-A4 (Homo sapiens), P26447; 360,000 compounds, 0.14% hits; inhibition, % at 10.7 µM;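 active means mean inhibition of at least 70% across replicates, with every replicate also reaching that level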
Target sequence (P26447 whole entry, looked up): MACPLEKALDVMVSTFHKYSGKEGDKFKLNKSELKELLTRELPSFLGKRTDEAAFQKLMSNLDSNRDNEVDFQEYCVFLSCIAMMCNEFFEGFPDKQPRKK
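Test system – S100A4 monomer (human) · Compound – single-point compound testing · Schedule – 5 min incubation before reading · Probe or stimulus – TAMRA-labelled myosin IIA heavy-chain peptide probe, 5 nM · Benchmarks – neutral control DMSO, positive control TFP · Medium – Calcium-containing HEPES buffer, pH 7.2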
PKA-R1A act: activators of PKA-R1A holoenzyme, primary screen, biochemical, fluorescence polarization, Cy5-IP20, bovine R1A, mouse PKAc; cAMP-dependent protein kinase type I-alpha regulatory subunit (Bos taurus) + …; PKA-R1A dissociation; scaled: DMSO 0%, 113 µM cGMP 100%; activation, % at 11.4 µM; 340,000 compounds, 0.083% hits; AID 504707, 2011;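 active means percent activation above the mean of all tested compounds plus 3 SD, cut at about 19% in these data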;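 further: higher means more PKAc released from R1A so a rise in polarization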
The depositor's hits bear a star; · = no result shown.

SMILES	CRFBP-R2 block	PKA-R2B activ	SIRT5 inh	S100A4 inh HTS	PKA-R1A act
Cc1nn(C)c(Cl)c1NC(=O)OCc1ccc(Cl)cc1Cl	52*	2	·	·	2
COc1ccc(S(=O)(=O)Nc2ccc3c(c2)C(=O)N([C@H](C)CO)C[C@@H](C)[C@H](CN(C)C(=O)Nc2ccc(F)cc2)OCCCC[C@@H](C)O3)cc1	·	·	15*	10	·
O=C1CC(N2CCC(c3nc4ccccc4[nH]3)CC2)C(=O)N1c1ccccc1F (stereo not drawn)	-5	3	18*	3	5
O=C(O)c1cccc(-n2cccc2/C=C\[N+](=O)[O-])c1	-7	2	4	-3	5
Cc1ccc(S(=O)(=O)N[C@@H]2CC[C@H](CCn3cc(C4(O)CCCC4)nn3)O[C@@H]2CO)cc1	·	·	-3	-8	·
O=C(C[C@H]1C[C@@H]2c3cc(NC(=O)NC4CCCCC4)ccc3O[C@@H]2[C@H](CO)O1)NC1CCCCC1	·	·	3	4	·
COc1cccc(CN2[C@@H](CO)[C@H](c3ccccc3)C23CN(C(=O)C2CCCC2)C3)c1	·	·	26*	16	·
CCCC(=O)Nc1ccc2c(c1)C(=O)N(C)C[C@@H](OC)[C@H](C)CN(Cc1ccccc1F)[C@@H](C)CO2	·	·	-13	-7	·
CC(C)CC#Cc1ccc2c(c1)O[C@H](CN(C)C(=O)NC1CCCC1)[C@@H](C)CN([C@@H](C)CO)S2(=O)=O	·	·	19*	-4	·
COc1cccc2c1C(=O)c1c(O)c3c(c(O)c1C2=O)C[C@@](O)(C(=O)CO)C[C@@H]3O[C@H]1C[C@H](N)[C@H](O)[C@H](C)O1	-80	1	-2	178*	-14
COc1ccccc1NC(=O)N1CCN(c2cccc(C(F)(F)F)c2)CC1	-11	-6	18*	-1	-10
COc1ccc(NC(=O)Nc2ccc3c(c2)C(=O)N([C@@H](C)CO)C[C@H](C)[C@@H](CN(C)C(=O)NC2CCCCC2)OCCCC[C@H](C)O3)cc1	·	·	·	-2	·
CC(=O)N1CCN(c2ccc(NC(=O)c3ccccc3Cl)cc2)CC1	8	0	0	-7	-9
O=C1c2cccc3c([N+](=O)[O-])ccc(c23)C(=O)N1c1nccs1	83*	-5	·	·	-10
CC(C)N(C(=O)COC(=O)[C@H](C)NC(=O)c1ccco1)c1ccccc1	-1	8	31*	-14	-3
CCOC(=O)N1CCc2c(sc3nc(SC(C)C)n(N)c(=O)c23)C1	-5	-8	·	·	-6
COc1cc(Cl)c(C)cc1NC(=O)CSc1sc2c(O)cc(=O)[nH]c2c1C#N	14	-4	15*	-7	8
S=C(NCc1ccccc1)N1CCn2cccc2C1c1ccncc1 (stereo not drawn)	-12	-8	-1	2	0
O=C(/C=C1\OCc2ccccc21)OCc1ccccc1	·	·	15*	-3	·
COC(=O)c1ccc(NC(=O)CCS(=O)(=O)c2ccc(Br)s2)cc1	-6	-15	·	·	-7
CO[C@H]1CN(C)C(=O)c2ccc(NC(=O)NC(C)C)cc2OC[C@@H](C)N(C(=O)NC(C)C)C[C@@H]1C	·	·	-5	-7	·
CNc1nc(Cl)nc2ncn(C)c12	-4	4	16*	-3	-6
COc1ccc(NC(=O)Nc2ccc3c(c2)C(=O)N([C@@H](C)CO)C[C@H](C)[C@@H](CN(C)C(=O)Nc2ccc(F)cc2)OCCCC[C@H](C)O3)cc1	·	·	17*	1	·
COc1ccccc1-c1c(C)nn2c(N3CCN(c4ccccc4OC)CC3)cc(C)nc12	68*	-10	-2	-2	-2
CCOc1ccc(CN2CCN(C(=O)c3cccc(F)c3)CC2)cc1	6	6	19*	-9	-4
SMILES	CRFBP-R2 block	PKA-R2B activ	SIRT5 inh	S100A4 inh HTS	PKA-R1A act
C[C@H](CO)N1C[C@H](C)[C@@H](CN(C)Cc2ccc(Oc3ccccc3)cc2)Oc2c(NC(=O)C3CCCCC3)cccc2C1=O	·	·	7	-1	·
O=C(CC1CC1)N1[C@H](CO)[C@H]2c3ccccc3N(S(=O)(=O)c3ccccc3)C[C@H]21	·	·	-1	4	·
O=C(O)CCCC(=O)Nc1ccccc1C(=O)N1CCOCC1	3	5	28*	1	-7
Cc1ccc(S(=O)(=O)N(C)C[C@@H]2OCCCC[C@@H](C)Oc3ccc(NS(=O)(=O)c4ccccc4)cc3C(=O)N([C@@H](C)CO)C[C@@H]2C)cc1	·	·	21*	-1	·
O=C(C[C@@H]1C[C@@H]2c3cc(NC(=O)Nc4ccc(C(F)(F)F)cc4)ccc3O[C@@H]2[C@@H](CO)O1)NCC1CC1	·	·	3	6	·
O=C(CN1CCOCC1)N[C@H]1CC[C@@H](CCNC(=O)C2CCCCC2)O[C@H]1CO	·	·	0	-4	·
Cc1cc(C)n(-c2nnc(C)n2/N=C/c2ccccc2F)n1	-13	4	·	·	-2
C[C@@H]1CN([C@H](C)CO)C(=O)c2cc(/C=C/c3ccccc3)cnc2O[C@@H]1CN(C)C	·	·	-20	5	·
C#CCOCCOCCOCCNc1nc(N2CCN(C(=O)Cn3cc(CC(C)O)nn3)CC2)nc(N2CCN(C(=O)[C@H](CCCCN)n3cc(CCCC)nn3)CC2)n1 (stereo partly drawn)	5	0	7	4	3
Cc1cc(C)c2nc(N3CCN(C(=O)c4cccs4)CC3)sc2c1	8	-13	1	-9	-4
CC(C)CC#Cc1ccc2c(c1)O[C@@H](CN(C)C(=O)Cc1cccnc1)[C@H](C)CN([C@H](C)CO)S2(=O)=O	·	·	2	-83	·
C[C@H](CO)N1C[C@H](C)[C@@H](CN(C)Cc2ccc(C(F)(F)F)cc2)OCCCC[C@H](C)Oc2ccc(NS(=O)(=O)c3ccc(F)cc3)cc2C1=O	·	·	20*	1	·
O=C(N[C@@H]1CC[C@H](CCNS(=O)(=O)c2ccccc2)O[C@@H]1CO)c1cnccn1	·	·	-2	6	·

Source: PubChem
